Measurements collected from several papers.
Compare with care: the assays were run in different laboratories.
Target: Serine/threonine-protein kinase 16 (STK16, Homo sapiens, UniProt O75716)

| Structure (SMILES) | test | setting | quantity | result |
| --- | --- | --- | --- | --- |
| Cc1nn(C)cc1-c1nc2c(N3CCN(Cc4ccc(Cl)cc4)CC3)c(Cl)cnc2[nH]1 | binding, competition with immobilised ligand | 1 µM | remaining binding | 18% |
| COc1ncccc1-c1cnn2ccc(N3CCN(C(=O)OC(C)C)CC3)nc12 | binding, competition with immobilised ligand | 1 µM | remaining binding | 55% |
| Cn1cncc1[C@@](O)(COc1ccc(C#N)cc1-c1ccc(OC(F)(F)F)cc1)c1ccc(C#N)cc1 | cell-free assay, competition with immobilised ligand | 1 µM | remaining binding | 99% |
| COc1cc(Nc2ncc(F)c(Nc3ccc4c(n3)NC(=O)C(C)(C)O4)n2)cc(OC)c1OC | binding, competition with immobilised ligand | 10 µM | inhibition | 100% |
| CC(C)(C)c1cc(C=C(C#N)C#N)cc(Br)c1O | enzyme activity, inhibitor | 0.5 µM | remaining activity | 99.2% |
| Cn1cc(-c2cccc(N3CCc4c(sc5c4CC(C)(C)C5)C3=O)c2CO)cc(Nc2ccncn2)c1=O | enzyme activity, inhibitor | 1 µM | inhibition | -3% |
| Nc1ncc(-c2nc(N3CCOCC3)nc(N3CCOCC3)n2)c(C(F)F)n1 | binding, competition with immobilised ligand | 10 µM | remaining binding | 56% |
| Cn1cc(-c2cc(F)cc(N3CCn4c(cc5c4CCCC5)C3=O)c2CO)cc(Nc2ccc(N3CCN(C4COC4)CC3)cn2)c1=O | enzyme activity, inhibitor | 0.1 µM | inhibition | 10% |
| O=c1[nH]c2ccccc2n1C1CCN(Cc2ccc(-c3[nH]c4cc5ncnc5cc4nc3-c3ccccc3)cc2)CC1 | cell-free assay | 0.5 µM | remaining signal | 99.5% |
